The source of these data is ChEMBL document CHEMBL1149161, “Design, synthesis, and biological evaluation of substituted 2-cyclohexyl-4-phenyl-1H-imidazoles: potent and selective neuropeptide Y Y5-receptor antagonists” (J Med Chem, 2004).

Data set [1] in a line: Inhibition of […] binding to recombinant human chimeric NPY5/NPY1 receptor expressed in Sf9 cells. Put shortly:
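Membranes from Sf9 cells expressing the human chimeric NPY5/NPY1 receptor, in 50 mM Tris-HCl pH 7.4 with 5 mM KCl, 120 mM NaCl, 2 mM CaCl2, 1 mM MgCl2 and 0.1% BSA. Membranes (5–50 µg) competed against 0.050 nM porcine [125I]PYY for 2 h at room temperature. Nonspecific binding was defined with 1 µM human NPY. Filtration and gamma counting followed; Ki came from a Hill fit; mean of n = 2-3 ± SEM.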

The subject of data set [2] is COS-7. The experiment in a line: Percentage block at hERG Voltage-gated potassium channel (subunit Kv11.1) expressed in COS7 cells by electrophysiological whole cell assay (300 nM). In kind it is cell-based. The settings on record: Homo sapiens.
For data set [3], the system named is Rattus norvegicus. Nature of the data set: Oral bioavailability after peroral administration in rats. It counts as organism-based. An outline of the steps: (§1)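 Sprague–Dawley rats received a single 20 mg/kg oral gavage dose in 20% vitamin E/water (n = 3). Blood was sampled from predose to 24 h. Heparinized plasma was precipitated with acetonitrile and analyzed by LC. Bioavailability was set against a 3 mg/kg iv dose (n = 2).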

Data set [4] in a line: Volume of distribution at steady state. It counts as ADME, organism-based. The following applies: in vivo; read-out: Vss. Put shortly: (§2)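 Sprague–Dawley rats received a single 3 mg/kg iv catheter dose in 50% PEG/water (n = 2). Blood was sampled at predose and from 5 min to 24 h. Heparinized plasma was precipitated with acetonitrile and analyzed by LC.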
Data set [5] can be described thus: Oral half life of the compound. In kind it is ADME, organism-based. The following applies: in vivo. An outline of the steps: as §1
The nature of data set [6]: Plasma clearance of the compound. It counts as ADME, organism-based. Put shortly:
as §2

Data set [7] is described as follows: Maximum plasma concentration after oral dosing in rat. In kind it is ADME, organism-based. Set-up: route oral. An outline of the steps: as §1

For `FC(F)(F)c1cccc(-c2c[nH]c(-c3ccccc3)n2)c1`, the Ki in data set [1] amounted to 2.5 nM.

With `O=C(NCCO)[C@H]1CC[C@H](c2nc(-c3cccc(C(F)(F)F)c3)c[nH]2)CC1`, in data set [1], the inhibitory constant (Ki) was determined as 11 nM.

In the case of `COCCNC(=O)[C@H]1CC[C@H](c2nc(-c3cccc(C(F)(F)F)c3)c[nH]2)CC1`, the Ki in data set [1] was 99 nM.

With `C[C@H](O)CNC(=O)[C@H]1CC[C@H](c2nc(-c3cccc(C(F)(F)F)c3)c[nH]2)CC1`, the Ki in data set [1] was found to be 31 nM.

`O=S(=O)(NC[C@H]1CC[C@H](c2nc(-c3cccc(C(F)(F)F)c3)c[nH]2)CC1)c1ccccc1` registered an inhibition in data set [2] of 87%. Further, in data set [1], the Ki amounted to 0.2 nM.

Turning to `NCCNC(=O)[C@H]1CC[C@H](c2nc(-c3cccc(C(F)(F)F)c3)c[nH]2)CC1`, the Ki in data set [1] worked out at 915 nM.

`FC(F)(F)c1cccc(-c2c[nH]c(C3CCCCC3)n2)c1`: the Ki in data set [1] is 6 nM.

As to `CC(C)(CO)NC(=O)[C@H]1CC[C@H](c2nc(-c3cccc(C(F)(F)F)c3)c[nH]2)CC1`, the bioavailability in data set [3] turned out to be 36%. Besides, the Ki in data set [1] was found to be 2.8 nM. For the same compound, the Vd in data set [4] stood at 6 L/kg. In addition, the half-life in data set [5] is 13 h. In data set [6], the clearance came out at 50 mL/min/kg. For the same compound, the highest level in data set [7] (Cmax) was 714 ng/mL.

Turning to `CC(=O)NNC(=O)[C@H]1CC[C@H](c2nc(-c3cccc(C(F)(F)F)c3)c[nH]2)CC1`, the Ki in data set [1] amounted to 1.4 nM.

Consider `O=C(NS(=O)(=O)c1ccccc1)[C@H]1CC[C@H](c2nc(-c3cccc(C(F)(F)F)c3)c[nH]2)CC1`, for which, in data set [1], the Ki came to 31 nM.

In data set [2], `CN(C[C@H]1CC[C@H](c2nc(-c3cccc(C(F)(F)F)c3)c[nH]2)CC1)S(=O)(=O)c1ccccc1` registered an inhibition of 85%. Moreover, the Ki in data set [1] is 1.3 nM.

On to `CC(=O)CNC(=O)[C@H]1CC[C@H](c2nc(-c3cccc(Br)c3)c[nH]2)CC1`, for which, in data set [1], the Ki came out at 10 nM.

With `O=C(NCCCO)[C@H]1CC[C@H](c2nc(-c3cccc(C(F)(F)F)c3)c[nH]2)CC1`, in data set [1], the Ki came to 185 nM.

In the case of `C[C@@H](O)CNC(=O)[C@H]1CC[C@H](c2nc(-c3cccc(C(F)(F)F)c3)c[nH]2)CC1`, in data set [1], the Ki amounted to 8 nM.
